Test results reported in ChEMBL document CHEMBL1130244, “Boron-containing polyamines as DNA targeting agents for neutron capture therapy of brain tumors: synthesis and biological evaluation” (J Med Chem, 1997).

Assays:
[1] = Actual boron concentration in media was determined by using direct current plasma atomic emission spectroscopy (DCP-AES) after 24 hr incubation
Rattus norvegicus = species: Rattus norvegicus; test: In vitro uptake of compound by F98 glioma cells was determined by measuring cellular boron content using direct current plasma atomic emission spectroscopy (DCP-AES) after 24 hr incubation
[2] = Concentration required to produce a 50% reduction in the uptake of [3H]TdR, by F98 glioma cells; format: functional; details: Rattus norvegicus, F98, 24 h
How it was run: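 F98 rat glioma cells, 10 000/well, grown overnight at 37 °C in DMEM with 10% FBS, then 24 h with polyamine at 1–100 μM (0.1–10 μg/mL boron); medium replaced with compound-free medium, pulsed with 0.1 μCi [3H]TdR per well for 18–24 h, then harvested and counted. Six replicates per concentration; IC50 from cpm as % of untreated controls.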

Nucleic Acid = test: Binding of compound to calf thymus DNA was determined by an ethidium bromide displacement assay; format: nucleic-acid assay, Bos taurus

IC50 [2] [µM] | IC50 (Nucleic Acid) [µM] | Structure (SMILES) | Cmedia [1] | Concentration (Rattus norvegicus)
– | – | N[C@@H](Cc1ccc(B(O)O)cc1)C(=O)O | 50 ug of B/ml | 81 µg of B g-1
> 100 | – | CCNCCCNCCCCNCCCNCC [BIS(ETHYL)SPERMINE] | – | –
> 100 | 175 | NCCCCNCCCN [SPERMIDINE] | – | –
> 100 | 17 | NCCCNCCCCNCCCN [SPERMINE] | – | –
